Structures can show the parent of a compound that is named as a salt. Where two headings read alike, the source gives them in different places.
Columns and labels:
[1] = target: α6L9′Sβ2L9′SLFM/AAQA (α6β2‡) nAChR (Rattus norvegicus, UniProt P12390+P43143, L273S/L280S/L348M/R364A/R365A/R367A); experiment: cell-based; format: cell-based
[2] = target: α6β2‡ nAChR, TrpB (α6:W149) = 5-Me-Trp (Rattus norvegicus, UniProt P12390+P43143, L273S/L280S/L348M/R364A/R365A/R367A/W179X); experiment: TEVC dose-response, nonsense suppression, MeTrp at TrpB; format: cell-based
[3] = target: α6β2‡ nAChR, TrpB (α6:W149) = Trp (Rattus norvegicus, UniProt P12390+P43143, L273S/L280S/L348M/R364A/R365A/R367A); experiment: TEVC dose-response, nonsense suppression series, Trp at TrpB; format: cell-based
α6β2‡ nAChR, TrpB (α6:W149) = Trp, sequence (P43143 31-493 L280S): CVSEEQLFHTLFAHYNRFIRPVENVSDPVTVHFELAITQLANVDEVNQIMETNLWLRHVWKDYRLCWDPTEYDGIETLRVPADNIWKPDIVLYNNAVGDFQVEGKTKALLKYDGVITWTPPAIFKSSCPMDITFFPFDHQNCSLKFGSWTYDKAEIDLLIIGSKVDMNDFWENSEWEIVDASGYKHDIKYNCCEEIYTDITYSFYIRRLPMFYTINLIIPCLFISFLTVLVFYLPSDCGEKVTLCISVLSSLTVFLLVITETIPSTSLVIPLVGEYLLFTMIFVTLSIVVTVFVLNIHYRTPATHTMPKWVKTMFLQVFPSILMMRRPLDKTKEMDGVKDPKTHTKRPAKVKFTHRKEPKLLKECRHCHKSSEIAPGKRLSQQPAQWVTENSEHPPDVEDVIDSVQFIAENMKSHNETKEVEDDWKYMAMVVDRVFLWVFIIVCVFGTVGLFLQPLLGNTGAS
α6β2‡ nAChR, TrpB (α6:W149) = Trp, sequence (P12390 25-500 L273S/L348M/R364A/R365A/R367A): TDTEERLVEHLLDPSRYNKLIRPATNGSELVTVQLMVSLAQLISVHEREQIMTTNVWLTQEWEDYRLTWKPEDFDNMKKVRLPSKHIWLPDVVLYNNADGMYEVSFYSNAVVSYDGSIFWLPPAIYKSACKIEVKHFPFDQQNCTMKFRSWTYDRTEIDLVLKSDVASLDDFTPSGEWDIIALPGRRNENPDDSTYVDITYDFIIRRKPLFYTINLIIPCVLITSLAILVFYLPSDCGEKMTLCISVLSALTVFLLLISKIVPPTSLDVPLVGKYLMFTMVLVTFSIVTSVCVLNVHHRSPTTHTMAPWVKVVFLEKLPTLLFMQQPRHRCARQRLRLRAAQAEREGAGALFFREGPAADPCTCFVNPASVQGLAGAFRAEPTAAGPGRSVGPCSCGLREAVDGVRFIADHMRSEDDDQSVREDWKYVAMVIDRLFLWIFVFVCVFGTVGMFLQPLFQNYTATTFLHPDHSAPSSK

[4] = target: α6β2‡ nAChR, TrpB (α6:W149) = 5-CNTrp (Rattus norvegicus, UniProt P12390+P43143, L273S/L280S/L348M/R364A/R365A/R367A/W179X); experiment: TEVC dose-response, nonsense suppression, CNTrp at TrpB; format: cell-based; conditions: 10:1 α6β2‡
[5] = target: α6β2‡ nAChR, TrpB (α6:W149) = 5,6,7-F3Trp (Rattus norvegicus, UniProt P12390+P43143, L273S/L280S/L348M/R364A/R365A/R367A/W179X); experiment: TEVC dose-response, nonsense suppression, F3Trp at TrpB; format: cell-based
[6] = target: α6β2‡ nAChR, TrpB (α6:W149) = 5,7-F2Trp (Rattus norvegicus, UniProt P12390+P43143, L273S/L280S/L348M/R364A/R365A/R367A/W179X); experiment: TEVC dose-response, nonsense suppression, F2Trp at TrpB; format: cell-based
[7] = target: α6β2‡ nAChR, TrpB (α6:W149) = 6-F1Trp (Rattus norvegicus, UniProt P12390+P43143, L273S/L280S/L348M/R364A/R365A/R367A/W179X); experiment: TEVC dose-response, nonsense suppression, 6-F1Trp at TrpB; format: cell-based; conditions: TrpB = 6-F1Trp; 10:1 α6β2‡
[8] = target: TrpB (α6:W149) in α6β2‡ nAChR (Rattus norvegicus, UniProt P12390+P43143, L273S/L280S/L348M/R364A/R365A/R367A); experiment: Fluorination plot; format: cell-based; conditions: for cation-π interaction with the indole side chain of TrpB: fluorination plot at TrpB in α6β2‡
TrpB (α6:W149) in α6β2‡ nAChR, sequence (P43143 31-493 L280S): as the sequence (P43143 31-493 L280S) above
TrpB (α6:W149) in α6β2‡ nAChR, sequence (P12390 25-500 L273S/L348M/R364A/R365A/R367A): as the sequence (P12390 25-500 L273S/L348M/R364A/R365A/R367A) above
Procedure, shortened: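 Rat α6β2‡ with UAG at TrpB, 10:1 α6:β2 mRNA, coinjected with photodeprotected fluoro-Trp–tRNA (25 ng mRNA per cell) into stage V–VI Xenopus oocytes; 24–48 h at 18 °C in ND96 pH 7.5. TEVC at −60 mV, 15 s agonist pulses in Ca2+-free ND96. EC50 from Hill fits of normalized averaged data. Log fold-shift in EC50 plotted against calculated cation–fluoro-Trp binding energy.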

α4β2 nAChR = conditions: ref Dougherty and Van Arnam, 2014; cited from earlier work
[9] = target: α6β2‡ nAChR, TrpB (α6:W149) = 5-Br-Trp (Rattus norvegicus, UniProt P12390+P43143, L273S/L280S/L348M/R364A/R365A/R367A/W179X); experiment: TEVC dose-response, nonsense suppression, BrTrp at TrpB; format: cell-based
muscle-type nAChR = conditions: ref Beene et al., 2002; cited from earlier work
[10] = target: α6β2‡ nAChR, TrpB (α6:W149) = 5-F1Trp (Rattus norvegicus, UniProt P12390+P43143, L273S/L280S/L348M/R364A/R365A/R367A/W179X); experiment: TEVC dose-response, nonsense suppression, 5-F1Trp at TrpB; format: cell-based
[11] = target: α6β2‡ nAChR, TrpB (α6:W149) = 4-F1Trp (Rattus norvegicus, UniProt P12390+P43143, L273S/L280S/L348M/R364A/R365A/R367A/W179X); experiment: TEVC dose-response, nonsense suppression, 4-F1Trp at TrpB; format: cell-based; conditions: TrpB = 4-F1Trp; 10:1 α6β2‡
α6β2‡ nAChR = α6β2‡ nAChR (Rattus norvegicus, UniProt P12390+P43143, L273S/L280S/L348M/R364A/R365A/R367A); format: cell-based
α6β2‡ nAChR, sequence (P43143 31-493 L280S): as the sequence (P43143 31-493 L280S) above
α6β2‡ nAChR, sequence (P12390 25-500 L273S/L348M/R364A/R365A/R367A): as the sequence (P12390 25-500 L273S/L348M/R364A/R365A/R367A) above

[12] = agonist panel, α6-biased population, Hill coefficient
[13] = agonist panel, α6-biased population, range of maximum currents
[14] = agonist panel, α6-biased population, holding potential −60 mV
[15] = Table 4, fold-shift in EC50 relative to Trp

α6L9′Sβ2L9′SLFM/AAQA (α6β2‡) nAChR, sequence (P43143 31-493 L280S): as the sequence (P43143 31-493 L280S) above
α6L9′Sβ2L9′SLFM/AAQA (α6β2‡) nAChR, sequence (P12390 25-500 L273S/L348M/R364A/R365A/R367A): as the sequence (P12390 25-500 L273S/L348M/R364A/R365A/R367A) above

Clc1ccc(C2CC3CCC2N3)cn1 (racemic) [Epi, (±)-epibatidine]
nH [1, 12]: 1.9 ± 0.2
Imax [1, 13]: 0.47–2.81 µA

CC(=O)OCC[N+](C)(C)C [ACh, Acetylcholine chloride]
Imax ([2]; 10:1 α6β2‡): 0.19–19.4 uA
nH ([2]; 10:1 α6β2‡): 1.18 ± 0.02
nH [1, 12]: 1.36 ± 0.03
Imax [1, 13]: 0.28–14.9 µA
nH ([1]; α6:β2 mRNA ratio 1:1, Hill coefficient): 1.15 ± 0.06
Imax ([1]; α6:β2 mRNA ratio 1:1, range of maximum currents): 4.42–14.2
nH ([1]; α6:β2 mRNA ratio 1:2, Hill coefficient): 1.23 ± 0.05
Imax ([1]; α6:β2 mRNA ratio 1:2, range of maximum currents): 3.06–31.7
nH ([1]; α6:β2 mRNA ratio 1:5, Hill coefficient): 0.95 ± 0.04
Imax ([1]; α6:β2 mRNA ratio 1:5, range of maximum currents): 0.70–8.21
nH ([1]; α6:β2 mRNA ratio 1:10, Hill coefficient): 0.83 ± 0.02
Imax ([1]; α6:β2 mRNA ratio 1:10, range of maximum currents): 1.01–4.67
nH ([1]; α6:β2 mRNA ratio 1:20, Hill coefficient): 0.86 ± 0.03
Imax ([1]; α6:β2 mRNA ratio 1:20, range of maximum currents): 1.01–10.9
nH ([1]; α6:β2 mRNA ratio 2:1, Hill coefficient): 1.14 ± 0.03
Imax ([1]; α6:β2 mRNA ratio 2:1, range of maximum currents): 0.94–79.5
nH ([1]; α6:β2 mRNA ratio 5:1, Hill coefficient): 1.17 ± 0.04
Imax ([1]; α6:β2 mRNA ratio 5:1, range of maximum currents): 0.70–79.9
nH ([1]; α6:β2 mRNA ratio 10:1, Hill coefficient): 1.17 ± 0.04
Imax ([1]; α6:β2 mRNA ratio 10:1, range of maximum currents): 4.85–70.7
nH ([1]; α6:β2 mRNA ratio 20:1, Hill coefficient): 1.64 ± 0.05
Imax ([1]; α6:β2 mRNA ratio 20:1, range of maximum currents): 0.25–1.44
nH ([1]; α6:β2 mRNA ratio 50:1, Hill coefficient): 1.17 ± 0.03
Imax ([1]; α6:β2 mRNA ratio 50:1, range of maximum currents): 8.25–57.3
currents in response to acetylcholine ([1]; α6L9′Sβ2L9′SLFM/AAQA in oocytes): greater than 1 µA
Imax ([3]; 10:1 α6β2‡): 0.28–14.9 uA
nH ([3]; 10:1 α6β2‡): 1.36 ± 0.03
Imax [4]: 0.31–13.3 uA
Imax ([5]; 10:1 α6β2‡): 0.09–1.94 uA
nH ([5]; 10:1 α6β2‡): 1.04 ± 0.03
Imax ([6]; 10:1 α6β2‡): 0.76–9.33 uA
nH ([6]; 10:1 α6β2‡): 1.43 ± 0.02
Imax [7]: 0.18–4.28 uA
nH [7]: 1.30 ± 0.04
slope of linear trend of fluorination plot ([8]; 10:1 α6β2‡, trend excludes 5-CNTrp and 4-F1Trp): −0.10
cation-π interaction with the indole side chain of TrpB [8]: strong cation-π interaction
cation-π interaction to TrpB (α4β2 nAChR): strong cation-π interaction
Imax ([9]; 10:1 α6β2‡): 0.22–15.1 uA
nH ([9]; 10:1 α6β2‡): 1.32 ± 0.04
cation-π interaction (muscle-type nAChR): does
nH ([10]; TrpB = 5-F1Trp, 10:1 α6β2‡): 1.37 ± 0.03
Imax [11]: 0.71–6.92 uA

C[N+](C)(C)CCOC(N)=O.[Cl-] [CCh, carbamylcholine chloride]
EC50 [1, 14]: 1360 ± 50 nM
nH [1, 12]: 1.12 ± 0.04
Imax [1, 13]: 3.63–52.5 µA

C[N+](C)(C)CCO [Ch, choline chloride]
Eff (α6β2‡ nAChR): 0.33 ± 0.02
Imax [1]: 2.08–15.4 µA
nH [1]: 1.32 ± 0.05
EC50 ([1]; EC50): 159000 ± 7000 nM

O=c1cccc2n1C[C@@H]1CNC[C@H]2C1 [Cyt, cytisine]
Eff (α6β2‡ nAChR): 0.28 ± 0.01
Imax [1]: 0.57–31.9 µA
nH [1]: 1.31 ± 0.05
potency (EC50) relative to ACh [1]: slightly more potent
EC50 ([1]; EC50): 27 ± 1 nM

CN1CCC[C@H]1c1cccnc1 [Nic, (−)-nicotine tartrate]
Imax ([2]; Table 4): 0.31–3.95 µA
nH ([2]; Table 4): 1.36 ± 0.05
Eff (α6β2‡ nAChR): 0.49 ± 0.03
Imax [1]: 9.48–54.4 µA
nH [1]: 1.38 ± 0.05
Imax ([3]; Table 4): 0.09–5.8 µA
nH ([3]; Table 4): 1.43 ± 0.06
Imax ([5]; Table 4): 0.05–1.05 µA
nH ([5]; Table 4): 1.28 ± 0.03
Imax ([6]; Table 4): 0.32–2.13 µA
nH ([6]; Table 4): 1.30 ± 0.06
cation-π interaction with the indole side chain of TrpB [8]: do not make cation-π interactions
cation-π interaction to TrpB (α4β2 nAChR): strong cation-π interaction
Imax ([9]; Table 4): 0.08–5.65 µA
nH ([9]; Table 4): 1.42 ± 0.04
Imax ([10]; Table 4, TrpB = F1Trp): 0.07–2.06 µA
nH ([10]; Table 4, TrpB = F1Trp): 1.39 ± 0.06

C1=C(/c2cncnc2)CCCNCC/1 [TC299]
EC50 ([2]; Table 4): 73 ± 4 nM
Imax ([2]; Table 4): 0.15–2.35 µA
nH ([2]; Table 4): 0.92 ± 0.03
Fold [2, 15]: 0.78
EC50 [1, 14]: 71 ± 3 nM
nH [1, 12]: 0.99 ± 0.04
Imax [1, 13]: 1.73–21.9 µA
EC50 ([3]; Table 4): 93 ± 4 nM
Imax ([3]; Table 4): 0.33–3.78 µA
nH ([3]; Table 4): 1.09 ± 0.04
Fold [3, 15]: 1
EC50 ([5]; Table 4): 630 ± 30 nM
Imax ([5]; Table 4): 0.05–0.28 µA
nH ([5]; Table 4): 0.90 ± 0.03
Fold [5, 15]: 6.77
EC50 ([6]; Table 4): 138 ± 6 nM
Imax ([6]; Table 4): 0.06–1.87 µA
nH ([6]; Table 4): 0.98 ± 0.04
Fold [6, 15]: 1.48
EC50 ([9]; Table 4): 250 ± 8 nM
Imax ([9]; Table 4): 0.1–7.71 µA
nH ([9]; Table 4): 1.01 ± 0.03
Fold [9, 15]: 2.69
EC50 ([10]; Table 4, TrpB = F1Trp): 220 ± 10 nM
Imax ([10]; Table 4, TrpB = F1Trp): 0.27–3.49 µA
nH ([10]; Table 4, TrpB = F1Trp): 1.01 ± 0.04
Fold ([10]; Table 4, fold-shift in EC50 relative to Trp, TrpB = F1Trp): 2.37

c1cnc2cc3c(cc2n1)[C@@H]1CNC[C@H]3C1 [Var, varenicline]
EC50 ([1]; EC50, agonist panel, α6-biased population, holding potential −60 mV): 31 ± 3 nM
potency (EC50) relative to ACh ([1]; agonist panel at α6β2‡, in words): slightly more potent
nH [1, 12]: 1.08 ± 0.08
Imax [1, 13]: 0.51–12.1 µA

— PMC4635625 (Neuropharmacology, 2015)
